Results taken from ChEMBL document CHEMBL4270548, “Discovery of a potent glucokinase activator with a favorable liver and pancreas distribution pattern for the treatment of type 2 diabetes mellitus” (Eur J Med Chem, 2018).
Converted amounts (≈) assume the structure as drawn. The source made the active and inactive calls. The calls are words filed in the database; no cut-off is given here.

How the values were obtained:
[1] = Aqueous solubility of the compound in phosphate buffered saline at pH 7.4 at 8 to 2000 uM by nephelometric method; format: physicochemical
Method in brief: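 Compound serial dilutions (8 µM–2 mM, before addition to buffer) transferred into PBS pH 7.4 (5 µL into 95 µL). Solubility read by nephelometry. Only wells with blank below mean blank + 2SD were used.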

[2] = target: T1, Hexokinase-4 (Homo sapiens) (UniProt P35557); assay: Activation of human glucokinase assessed as conversion of D-glucose to D-glucose-6-phosphate at 10 uM preincubated for 10 mins followed by 5 mM glucose addition measured for 5 mins at 30 secs time interval by G6PDH/NADP coupled assay relative to control
T1 sequence (whole entry): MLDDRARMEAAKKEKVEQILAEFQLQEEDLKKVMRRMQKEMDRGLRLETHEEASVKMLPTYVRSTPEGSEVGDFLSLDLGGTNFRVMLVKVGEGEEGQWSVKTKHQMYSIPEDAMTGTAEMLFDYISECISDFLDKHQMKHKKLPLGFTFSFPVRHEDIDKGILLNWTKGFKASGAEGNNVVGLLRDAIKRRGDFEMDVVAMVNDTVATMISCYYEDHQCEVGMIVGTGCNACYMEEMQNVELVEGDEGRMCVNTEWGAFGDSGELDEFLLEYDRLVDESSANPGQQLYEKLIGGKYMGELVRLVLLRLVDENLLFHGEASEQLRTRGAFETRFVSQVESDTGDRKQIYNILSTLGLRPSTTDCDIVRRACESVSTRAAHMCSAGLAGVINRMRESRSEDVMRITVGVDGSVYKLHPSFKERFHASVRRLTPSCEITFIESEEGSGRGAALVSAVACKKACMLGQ
Method in brief: (§1)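 Human GK in 25 mM HEPES pH 7.1, 25 mM KCl, 2 mM MgCl2, 1 mM NADP, 1 mM DTT, 2 U/mL G6PDH and 5 mM D-glucose. Compound at 10 µM preincubated 10 min at room temperature. Started with 20 mM ATP (added stock). A340 read every 30 s for 5 min, slope from the first 3 min. Fold over DMSO, or relative scale (DMSO 0, 10 µM reference activator 1). Mean ± SEM, n = 3.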

[3] = target: T1, Hexokinase-4 (Homo sapiens); assay: Activation of human glucokinase assessed as conversion of D-glucose to D-glucose-6-phosphate at 10 uM preincubated for 10 mins […] measured for 5 mins at 30 secs time interval by G6PDH/NADP coupled assay relative to RO0281675; method in brief: as §1
[4] = target: hERG (KCNH2) (Homo sapiens, UniProt Q12809); assay: Inhibition of [3H]-dofetilide binding to human ERG expressed in HEK293 cell membranes at 30 uM after 1 hr by scintillation proximity assay relative to control; conditions: HEK293 cell membranes that express hERG, probe [3H]-dofetilide
Sequence of hERG (KCNH2) (Q12809 whole entry): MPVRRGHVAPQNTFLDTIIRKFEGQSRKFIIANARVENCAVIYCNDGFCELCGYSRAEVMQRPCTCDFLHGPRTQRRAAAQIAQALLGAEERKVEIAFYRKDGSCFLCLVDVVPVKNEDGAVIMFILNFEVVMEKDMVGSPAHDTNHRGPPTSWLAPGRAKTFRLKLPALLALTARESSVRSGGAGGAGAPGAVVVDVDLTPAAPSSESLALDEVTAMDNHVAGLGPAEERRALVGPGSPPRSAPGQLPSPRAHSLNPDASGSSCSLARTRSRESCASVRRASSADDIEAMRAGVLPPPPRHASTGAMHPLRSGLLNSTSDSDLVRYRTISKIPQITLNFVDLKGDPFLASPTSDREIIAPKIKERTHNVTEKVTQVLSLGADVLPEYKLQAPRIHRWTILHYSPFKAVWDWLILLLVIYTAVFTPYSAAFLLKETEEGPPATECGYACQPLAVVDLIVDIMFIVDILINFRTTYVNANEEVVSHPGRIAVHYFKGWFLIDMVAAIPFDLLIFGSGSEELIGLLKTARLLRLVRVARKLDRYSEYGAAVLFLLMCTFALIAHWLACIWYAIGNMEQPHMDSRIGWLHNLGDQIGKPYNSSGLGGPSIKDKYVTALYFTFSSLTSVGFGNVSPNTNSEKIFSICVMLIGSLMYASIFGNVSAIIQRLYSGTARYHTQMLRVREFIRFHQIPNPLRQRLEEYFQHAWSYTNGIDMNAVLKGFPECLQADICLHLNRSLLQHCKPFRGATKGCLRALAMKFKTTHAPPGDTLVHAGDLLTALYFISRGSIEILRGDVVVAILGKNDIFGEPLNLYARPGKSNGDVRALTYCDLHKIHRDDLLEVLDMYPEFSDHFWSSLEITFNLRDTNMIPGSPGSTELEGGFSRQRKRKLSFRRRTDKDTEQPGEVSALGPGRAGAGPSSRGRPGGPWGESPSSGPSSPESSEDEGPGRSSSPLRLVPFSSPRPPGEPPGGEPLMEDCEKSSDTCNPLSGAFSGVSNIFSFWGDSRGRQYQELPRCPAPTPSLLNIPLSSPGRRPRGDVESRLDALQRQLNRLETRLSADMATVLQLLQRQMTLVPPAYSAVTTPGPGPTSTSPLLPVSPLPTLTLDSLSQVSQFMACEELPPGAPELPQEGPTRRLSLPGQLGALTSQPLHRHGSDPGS
Method in brief: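 hERG-HEK293 membranes with 10 nM final [3H]-dofetilide and poly-L-lysine SPA beads in 50 mM Tris-Cl, 1.0 mM MgCl2, 10 mM KCl, pH 7.4. Shaken 1 h, beads settled 3 h, then scintillation counting. Normalized to DMSO (0%) and E-4031 (100% inhibition). Single-point at 30 µM, mean ± SEM, n = 3.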

[5] = test system: Mus musculus; assay: Antidiabetic activity in C57BL/6J mouse assessed as increase in insulin secretion at 100 mg/kg, po measured up to 60 mins by ELISA; format: functional, organism-based
Method in brief: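 Male C57BL/6J mice (8 weeks) fasted 2 h, then dosed orally at time 0 (n = 8/group). Tail vein insulin measured at 0, 30 and 60 min by ultra-sensitive mouse insulin ELISA. Mean ± SEM, Dunnett's test.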

[6] = test system: Mus musculus; assay: Antidiabetic activity in po dosed ob/ob mouse assessed as reduction in blood glucose level administered for 15 to 30 mins prior to glucose challenge measured up to 120 mins post dose by OGTT; format: functional, organism-based
Method in brief: (§2)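 Fasted male C57BL/6J or ob/ob mice (8 weeks, n = 8/group) dosed orally in 0.5% methylcellulose 15 or 30 min before a 2 g/kg oral glucose load. Tail vein glucose measured by glucometer at −15 or −30, 0, 20, 40, 60, 90 and 120 min. Incremental glucose AUC0-120 min compared with vehicle. Mean ± SEM, Dunnett's test.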

[7] = test system: Mus musculus; assay: Antidiabetic activity in ob/ob mouse assessed as reduction in plasma glucose level at 10 to 30 mg/kg, po bid administered for 28 days measured at post last dose by glucometric method; format: functional, organism-based
Method in brief: (§3)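 Male ob/ob mice (9 weeks) dosed orally twice daily for 4 weeks, vehicle 0.5% MC. Plasma glucose measured by portable glucometer at 2 and 4 weeks. Liver TG assessed at the end of treatment. Mean ± SEM (n = 10), Dunnett's test versus vehicle.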

[8] = test system: Mus musculus; assay: Antidiabetic activity in po dosed C57BL/6J mouse assessed as reduction in blood glucose level administered for 15 to 30 mins prior to glucose challenge measured up to 120 mins post dose by OGTT; format: functional, organism-based; method in brief: as §2
[9] = test system: Mus musculus; assay: Antidiabetic activity in ob/ob mouse assessed as reduction in plasma glucose level at 10 to 30 mg/kg, po bid administered for 14 days measured at post last dose by glucometric method; format: functional, organism-based; method in brief: as §3
[10] = test system: Mus musculus; assay: Antidiabetic activity in po dosed C57BL/6J mouse assessed as reduction in blood glucose level administered 15 mins prior to glucose challenge measured up to 120 mins post dose by OGTT; format: functional, organism-based; method in brief: as §2
[11] = Cmax in mouse at 30 mg/kg, po administered as single dose by LC/MS/MS analysis; conditions: in vivo
[12] = test system: Mus musculus; assay: Antidiabetic activity in C57BL/6J mouse assessed as reduction in blood glucose AUC (0 to 120 mins) at 30 mg/kg, po dosed 30 minutes prior to glucose challenge by OGTT relative to control; format: functional; set-up: scale not given: the % may be the effect or the level left; method in brief: as §2

Cc1sc(-c2ccccc2C(=O)NCCO)cc1C(=O)Nc1nc2c(s1)CCC2
solubility kinetic [1]: 0.98 µM (≈ 0.419 µg/mL)
fold change (FC) [2]: 3.89
fold change (FC) [3]: 0.373

CCN(CC(=O)O)CC(=O)N1CCC[C@H]1c1cc(C(=O)Nc2ncc(F)s2)c(C)s1 [listing 1 of 2 here]
inhibition at 1 h, 30 µM [4]: -1%

Cc1sc(C2CCCN2C(=O)CN(C)CCCC(=O)O)cc1C(=O)Nc1ncc(F)s1 (stereo unspecified)
inhibition at 1 h, 30 µM [4]: 78%
fold change (FC) [2]: 6.86
fold change (FC) [3]: 0.61

Cc1sc(C2CCCN2C(=O)CNCC(=O)O)cc1C(=O)Nc1ncc(Cl)s1 (stereo unspecified)
inhibition at 1 h, 30 µM [4]: 28%
fold change (FC) [2]: 4.75
fold change (FC) [3]: 0.438

Cc1sc(C2CCCN2C(=O)CN(C)CCCCC(=O)O)cc1C(=O)Nc1ncc(F)s1 (stereo unspecified)
inhibition at 1 h, 30 µM [4]: 77%
fold change (FC) [2]: 6.95
fold change (FC) [3]: 0.619

CC(=O)N(C)CC(=O)N1CCCC1c1cc(C(=O)Nc2ncc(Cl)s2)c(C)s1 (stereo unspecified)
fold change (FC) [2]: 2.57
fold change (FC) [3]: 0.118

Cc1sc([C@H]2CCCN2C(=O)CN(C)C)cc1C(=O)Nc1ncc(Cl)s1.Cl
solubility kinetic [1]: 1.95 µM
fold change (FC) [2]: 4.99
fold change (FC) [3]: 0.381

Cc1sc(N2CCCCC2=O)cc1C(=O)Nc1nc2c(s1)CCC2
solubility kinetic [1]: 0.98 µM (≈ 0.354 µg/mL)
fold change (FC) [2]: 2.96
fold change (FC) [3]: 0.235

Cc1sc(C2CCCN2C(=O)CN(C)S(C)(=O)=O)cc1C(=O)Nc1ncc(Cl)s1 (stereo unspecified)
fold change (FC) [2]: 3.24
fold change (FC) [3]: 0.168

Cc1sc(C2CCCN2C(=O)CN)cc1C(=O)Nc1nccs1 (stereo unspecified)
solubility kinetic [1]: 7.81 µM (≈ 2.74 µg/mL)
fold change (FC) [2]: 3.67
fold change (FC) [3]: 0.293

Cc1sc(C2CCCN2C(=O)CN(C)C)cc1C(=O)Nc1nccs1 (stereo unspecified)
solubility kinetic [1]: 7.81 µM (≈ 2.96 µg/mL)
fold change (FC) [2]: 4.7
fold change (FC) [3]: 0.38

CC(=O)NCC(=O)N1CCCC1c1cc(C(=O)Nc2ncc(Cl)s2)c(C)s1 (stereo unspecified)
inhibition at 1 h, 30 µM [4]: 3%
fold change (FC) [2]: 5.32
fold change (FC) [3]: 0.395

Cc1sc(-c2ccccc2C(=O)NCCc2nnn[nH]2)cc1C(=O)Nc1nc2c(s1)CCC2
solubility kinetic [1]: 31.3 µM (≈ 15 µg/mL)
fold change (FC) [2]: 0.84
fold change (FC) [3]: -0.019

CC(=O)N1CCCC1c1cc(C(=O)Nc2nc3c(s2)CCC3)c(C)s1 (stereo unspecified)
solubility kinetic [1]: 7.81 µM (≈ 2.93 µg/mL)
fold change (FC) [2]: 2.53
fold change (FC) [3]: 0.187

Cc1sc(C2CCCN2C(=O)CCN)cc1C(=O)Nc1nccs1 (stereo unspecified)
solubility kinetic [1]: 15.6 µM (≈ 5.69 µg/mL)
fold change (FC) [2]: 2.86
fold change (FC) [3]: 0.175

Cc1sc(-c2ccccc2C(=O)NCCC(N)=O)cc1C(=O)Nc1nc2c(s1)CCC2
solubility kinetic [1]: 3.91 µM (≈ 1.78 µg/mL)
fold change (FC) [2]: 2.56
fold change (FC) [3]: 0.187

Cc1sc(C2CCCN2C(=O)CCN)cc1C(=O)Nc1nc2c(s1)CCC2 (stereo unspecified)
solubility kinetic [1]: 0.98 µM (≈ 0.396 µg/mL)
fold change (FC) [2]: 3.46
fold change (FC) [3]: 0.274

Cc1sc(-c2ccccc2C(=O)NCCN(C)C)cc1C(=O)Nc1nc2c(s1)CCC2
solubility kinetic [1]: 1.95 µM (≈ 0.887 µg/mL)
fold change (FC) [2]: 4.31
fold change (FC) [3]: 0.428

CCN(CC(=O)O)CC(=O)N1CCC[C@H]1c1cc(C(=O)Nc2ncc(F)s2)c(C)s1 [listing 2 of 2 here]
Activity [5]: Active
Activity [6]: Dose-dependent effect
fold change (FC) [2]: 8.6
fold change (FC) [3]: 0.87
Activity [7]: Active
Activity [8]: Dose-dependent effect
Activity [9]: Active

Cc1sc([C@@H]2CCCN2C(=O)CN(C)CCC(=O)O)cc1C(=O)Nc1ncc(F)s1
inhibition at 1 h, 30 µM [4]: 49%
fold change (FC) [2]: 7.26
fold change (FC) [3]: 0.686

Cc1sc([C@@H]2CCCN2C(=O)[C@H](C)N(C)CC(=O)O)cc1C(=O)Nc1ncc(F)s1
inhibition at 1 h, 30 µM [4]: 4%
fold change (FC) [2]: 8.8
fold change (FC) [3]: 0.832

Cc1sc(C2CCCN2C(=O)CN(C)C)cc1C(=O)Nc1ncc(Cl)s1 (stereo unspecified)
solubility kinetic [1]: 3.91 µM (≈ 1.61 µg/mL)
fold change (FC) [2]: 6.81
fold change (FC) [3]: 0.598

Cc1sc([C@@H]2CCCN2C(=O)CN(C)C)cc1C(=O)Nc1ncc(Cl)s1.Cl
solubility kinetic [1]: 7.81 µM
inhibition at 1 h, 30 µM [4]: 101%
fold change (FC) [2]: 10.4
fold change (FC) [3]: 0.65
Activity [10]: Active
Cmax [11]: > 9 µM

Cc1sc(-c2ccccc2C(N)=O)cc1C(=O)Nc1nc2c(s1)CCC2
solubility kinetic [1]: 1.95 µM (≈ 0.748 µg/mL)
fold change (FC) [2]: 6.23
fold change (FC) [3]: 0.699
Cmax [11]: < 1 µM

Cc1sc(C2CCCN2C(=O)CNS(C)(=O)=O)cc1C(=O)Nc1ncc(Cl)s1 (stereo unspecified)
inhibition at 1 h, 30 µM [4]: 16%
fold change (FC) [2]: 6.21
fold change (FC) [3]: 0.46

Cc1sc(N2CCCC2=O)cc1C(=O)Nc1nc2c(s1)CCC2
solubility kinetic [1]: 3.91 µM (≈ 1.36 µg/mL)
fold change (FC) [2]: 2.41
fold change (FC) [3]: 0.168

Cc1sc(C2CCCN2C(=O)CN(C)CCC(=O)O)cc1C(=O)Nc1ncc(F)s1.Cl (stereo unspecified)
Activity [12]: 47%
inhibition at 1 h, 30 µM [4]: 17%
fold change (FC) [2]: 4.89
fold change (FC) [3]: 0.466

Cc1sc(C2CCCN2C(=O)CN(C)CC(=O)O)cc1C(=O)Nc1ncc(F)s1 (stereo unspecified)
inhibition at 1 h, 30 µM [4]: -6%
fold change (FC) [2]: 6.92
fold change (FC) [3]: 0.71

Cc1sc(C2CCCN2C(=O)CN(C)CC(=O)O)cc1C(=O)Nc1ncc(Cl)s1.Cl (stereo unspecified)
Activity [12]: 82%
inhibition at 1 h, 30 µM [4]: 11%
fold change (FC) [2]: 8.35
fold change (FC) [3]: 0.718

CC(=O)N1CCCCC1c1cc(C(=O)Nc2nc3c(s2)CCC3)c(C)s1 (stereo unspecified)
solubility kinetic [1]: 0.98 µM (≈ 0.382 µg/mL)
fold change (FC) [2]: 1.13
fold change (FC) [3]: 0.017
